Assay results reported in ChEMBL document CHEMBL1148254, “Lead discovery of quinoxalinediones as an inhibitor of dipeptidyl peptidase-IV (DPP-IV) by high-throughput screening” (Bioorg Med Chem Lett, 2004).

target: Dipeptidyl peptidase 4 (Rattus norvegicus) (UniProt P14740); test: Inhibitory activity against Dipeptidylpeptidase IV in rat; set-up: concentration or dose not given beside the values; settings: concentration not given here
Procedure, shortened: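 Rat plasma was the enzyme source, incubated with Ala-Pro-AFC substrate (40) at room temperature, pH 7.8, for 1 h with or without test compound (20). Compounds were dissolved in DMSO, giving 5% DMSO in the assay mixture. Released AFC was read by fluorescence at 360 nm excitation and 485 nm emission, and a reference inhibitor was included.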

Chain of Dipeptidyl peptidase 4 (Rattus norvegicus) (P14740 whole entry, looked up): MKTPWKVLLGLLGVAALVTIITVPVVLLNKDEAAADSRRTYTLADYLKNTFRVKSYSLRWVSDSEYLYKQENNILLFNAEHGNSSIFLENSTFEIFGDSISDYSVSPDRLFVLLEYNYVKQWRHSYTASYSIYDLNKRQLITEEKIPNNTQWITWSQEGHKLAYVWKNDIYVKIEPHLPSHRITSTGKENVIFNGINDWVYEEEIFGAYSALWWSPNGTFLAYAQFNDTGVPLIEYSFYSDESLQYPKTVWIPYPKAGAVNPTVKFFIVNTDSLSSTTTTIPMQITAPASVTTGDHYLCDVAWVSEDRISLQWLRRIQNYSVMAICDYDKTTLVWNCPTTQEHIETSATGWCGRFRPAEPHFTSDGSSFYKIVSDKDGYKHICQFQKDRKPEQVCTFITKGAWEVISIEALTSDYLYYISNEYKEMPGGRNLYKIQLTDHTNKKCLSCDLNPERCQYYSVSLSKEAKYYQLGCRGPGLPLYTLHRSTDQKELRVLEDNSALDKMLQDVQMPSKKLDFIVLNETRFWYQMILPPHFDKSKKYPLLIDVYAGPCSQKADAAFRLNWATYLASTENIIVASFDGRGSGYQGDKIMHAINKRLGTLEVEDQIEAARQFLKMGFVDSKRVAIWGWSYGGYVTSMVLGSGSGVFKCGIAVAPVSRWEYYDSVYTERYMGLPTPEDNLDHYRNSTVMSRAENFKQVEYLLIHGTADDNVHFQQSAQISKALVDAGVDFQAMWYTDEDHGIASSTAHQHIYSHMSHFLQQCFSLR

Compound | inhibition [%]
Cc1ccccc1S(=O)(=O)NC(=O)Nn1c(=O)c(=O)[nH]c2cc(Cl)ccc21 | 26.4
O=C(Nc1ccccc1)Nn1c(=O)c(=O)[nH]c2cc([N+](=O)[O-])ccc21 | 3.6
O=C(Nn1c(=O)c(=O)[nH]c2cc(Cl)c(Cl)cc21)NS(=O)(=O)c1ccccc1 | 23.7
O=C(NC(=O)c1ccccc1)Nn1c(=O)c(=O)[nH]c2ccccc21 | 13
O=c1[nH]c2ccccc2n(NC(=S)NCc2ccccc2)c1=O | 41.5
O=C(Nn1c(=O)c(=O)[nH]c2cc([N+](=O)[O-])ccc21)NS(=O)(=O)c1ccc(Cl)cc1 | 66.8
Cc1ccc(S(=O)(=O)NC(=O)Nn2c(=O)c(=O)[nH]c3cc(Cl)ccc32)cc1 | 20.5
Cc1ccc(NC(=O)Nn2c(=O)c(=O)[nH]c3cc([N+](=O)[O-])ccc32)cc1 | 1
O=c1[nH]c2cc(Cl)c(Cl)cc2n(NC(=S)Nc2ccccc2)c1=O | 50
Cc1ccc(S(=O)(=O)NC(=O)Nn2c(=O)c(=O)[nH]c3ccccc32)cc1 | 12.3
Cc1ccc(S(=O)(=O)NC(=O)Nn2c(=O)c(=O)[nH]c3cc(Cl)c(Cl)cc32)cc1 | 21
O=C(Nn1c(=O)c(=O)[nH]c2cc([N+](=O)[O-])ccc21)NS(=O)(=O)c1ccccc1 | 57.2
O=C(Nc1cccc(Cl)c1)Nn1c(=O)c(=O)[nH]c2cc([N+](=O)[O-])ccc21 | 6.6
O=C(Nn1c(=O)c(=O)[nH]c2cc(Cl)ccc21)NS(=O)(=O)c1ccccc1 | 17.3
O=c1[nH]c2ccccc2n(NC(=S)Nc2cccc(Cl)c2)c1=O | 32.1
O=C(Nc1ccc(F)cc1F)Nn1c(=O)c(=O)[nH]c2cc([N+](=O)[O-])ccc21 | 5.1
Cc1ccccc1S(=O)(=O)NC(=O)Nn1c(=O)c(=O)[nH]c2ccccc21 | 12.3
O=c1[nH]c2ccccc2n(NC(=S)Nc2ccccc2)c1=O | 26.5
CC/N=C(\S)Nn1c(=O)c(=O)[nH]c2ccccc21 | 40.1
Cc1ccc(S(=O)(=O)NC(=O)Nn2c(=O)c(=O)[nH]c3cc([N+](=O)[O-])ccc32)cc1 | 48
O=C(NC(=S)Nn1c(=O)c(=O)[nH]c2cc(Cl)c(Cl)cc21)c1ccccc1 | 20.5
O=C(Nn1c(=O)c(=O)[nH]c2ccccc21)NS(=O)(=O)c1ccccc1 | 14.1
Cc1ccccc1S(=O)(=O)NC(=O)Nn1c(=O)c(=O)[nH]c2cc(Cl)c(Cl)cc21 | 10.4
O=C(NC(=O)c1ccccc1)Nn1c(=O)c(=O)[nH]c2cc(Cl)ccc21 | 14.8
Cc1ccccc1S(=O)(=O)NC(=O)Nn1c(=O)c(=O)[nH]c2cc([N+](=O)[O-])ccc21 | 79.1
O=C(NC(=O)c1ccccc1)Nn1c(=O)c(=O)[nH]c2cc([N+](=O)[O-])ccc21 | 72.2
